HSP90 inh: HSP90 inhibitors, primary screen, cell lysate, luminescence | Heat shock protein HSP 90 (rabbit reticulocyte lysate; luciferase refolding) | Rabbit reticulocyte lysate, luciferase refolding luminescence, 3 h | inhibition, % at 5.6 µM | 290,000 compounds, 0.91% hits | AID 1789, 2009;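 active = inhibition above the screen-wide mean plus 3 SD, computed separately per campaign, cut at about 16% in these data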;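 note: inhibitors lower the luminescence because luciferase stays unfolded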
HCV NS3 hel inh: inhibitors of HCV NS3 helicase, primary screen, biochemical, Cy5 molecular beacon fluorescence. Hepatitis C virus NS3 helicase. NS3 helicase DNA unwinding. inhibition, % at 10.9 µM. 290,000 compounds, 0.56% hits. AID 1800, 2009;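 active = inhibition above the mean of all tested compounds plus 3 SD, set per campaign, cut at about 35% in these data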
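System: NS3 helicase fragment of HCV / Schedule: 1 h at 25 °C / Control set: DMSO alone as 0% and 110 µM thioflavine S as 100% / Reagent: Cy5/quencher beacon DNA duplex and ATP to start / Technique: Cy5 fluorescence / Replication: singlicate / Evaluation: % inhibition of end-to-start signal ratio versus controls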
Hep lipid drop: inhibitors of hepatocyte lipid droplet formation, primary screen, imaging, high-throughput imaging, BODIPY stain | AML12 mouse hepatocytes, oleate lipid droplets | inhibition, % at 6.5 µM | 240,000 compounds, 0.4% hits | AID 1656, 2009;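 active = lipid droplet intensity inhibited by at least 50%, with more than 500 cells counted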
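Assay system: AML12 hepatocytes (mouse) / Also added: 100 µM oleic acid challenge / Times: overnight treatment with compound plus oleate / Detection: high-content imaging of BODIPY-stained droplets and DAPI nuclei / Evaluation: % inhibition of lipid droplet signal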
HSF-1 act: HSF-1 activators, primary screen, NIH3T3-HGL cells, MG132 stress, luminescence, single point; NIH3T3-HGL HSF-1 luciferase reporter, 8 h; 100% = twice DMSO control signal; activation, % at 9 µM; 300,000 compounds, 1.7% hits; AID 504408, 2011;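 active = mean replicate activation of at least 50% with a set share of replicates each reaching 50%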
HSF1 inh: HSF1 inhibitors in luciferase reporter cells, primary screen, cell-based, NIH3T3, luminescence; NIH3T3-HGL HSE-luciferase, MG132-induced, luminescence 8 h; hits give low values; activity change, negative = inhibition, % at 7.5 µM (by protocol); 300,000 compounds, 0.77% hits;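 active = more than half of replicate wells show activity change below -50%, luminescence cut by over half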;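 note: luciferase reports HSF-1 transcriptional activity via heat shock element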
Lipid drop inh: hepatocyte lipid droplet accumulation inhibitors, confirmation, imaging, AML12 mouse hepatocytes, single concentration, high-content; shares compounds with Hep lipid drop; inhibition, % at 5.2 µM; BODIPY lipid droplet imaging; droplets induced with 100 µM oleic acid; 870 compounds, 65% hits;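 active = inhibition of lipid droplet metric at least 50%, with more than 300 cells in each of four replicates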
AML12 tox img: AML12 hepatocyte cytotoxicity, counter-screen for hepatic lipid droplet formation project, imaging, DAPI nuclear morphology imaging; shares compounds with Hep lipid drop; AML12 mouse hepatocytes; hits give high values; cells fed 100 µM oleate overnight; z-score at 5 µM; 870 compounds, 3% hits; AID 463200, 2010; in the data active = z-score above about 6.3;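 note: compound exposure lasted overnight at 37 °C before fixation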
AML12 tox conf: AML12 hepatocyte cytotoxicity, confirmation, cytotoxicity control for hepatic lipid droplet formation project, cell-based, single concentration; shares compounds with Hep lipid drop; cytotoxicity, % at 50 µM; AML12 mouse hepatocyte viability, ATP luminescence; cells loaded with 100 µM oleic acid; 530 tested, under 10 active;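 active = cytotoxicity above 50% in each of four replicates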;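 note: compound exposure lasted overnight at 37 °C before the ATP read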
A number is an active result. Compounds with a hit are over-represented: about 3.8% of the library has one in this group of screens.

How did CCCCN(CCCNC(=O)CN1C(=O)COc2ccccc21)c1ccccc1 do in these assays?
HSP90 inh: inactive; HCV NS3 hel inh: inactive; Hep lipid drop: 53; HSF-1 act: inactive; HSF1 inh: inactive; Lipid drop inh: 103; AML12 tox img: inactive; AML12 tox conf: inactive

What do the screens show for `CCC1(C)Cc2c(sc(NC(=S)NC(=O)c3ccccc3)c2C#N)CO1` (centres undefined)?
HSP90 inh: inactive; HCV NS3 hel inh: inactive; Hep lipid drop: inactive; HSF-1 act: inactive; HSF1 inh: inactive

Results for CC(C)Cn1c(N)c(C(=O)COC(=O)c2cc(C3CC3)nc3ccccc23)c(=O)n(C)c1=O ?
HSP90 inh: inactive; HCV NS3 hel inh: inactive; Hep lipid drop: 74; Lipid drop inh: 85; AML12 tox img: inactive

Results for Cc1ccccc1N1CCN(C(=S)c2ccc(-c3ccc([N+](=O)[O-])cc3)o2)CC1 ?
HSP90 inh: inactive; HCV NS3 hel inh: inactive; Hep lipid drop: 86; HSF-1 act: inactive; HSF1 inh: inactive; Lipid drop inh: 69; AML12 tox img: inactive

What do the screens show for `COc1ccc(CCNC(=O)Nc2cccc([N+](=O)[O-])c2)cc1`?
HSP90 inh: inactive; HCV NS3 hel inh: inactive; Hep lipid drop: inactive; HSF-1 act: inactive; HSF1 inh: inactive

What do the screens show for `C/C(N)=C(/C#N)C(=O)CSc1nnc(Nc2cccc(C)c2)s1`?
HSP90 inh: inactive; HCV NS3 hel inh: inactive; Hep lipid drop: 78; HSF-1 act: 56; HSF1 inh: inactive; Lipid drop inh: 99; AML12 tox img: inactive; AML12 tox conf: inactive

Results for CC(C)CC[n+]1ccn(-c2nc3ccccc3nc2[N-]S(=O)(=O)c2ccccc2)c1 ?
HSP90 inh: inactive; HCV NS3 hel inh: inactive; HSF-1 act: inactive; HSF1 inh: inactive

What do the screens show for `COc1ccc(-c2nc(CS(=O)CC(=O)NCc3ccco3)c(C)o2)cc1` (centres undefined)?
HSP90 inh: inactive; HCV NS3 hel inh: inactive; HSF-1 act: inactive; HSF1 inh: inactive

What do the screens show for `COc1ccc(C(=O)OC(C)C(=O)NC(C)CCc2ccccc2)cc1[N+](=O)[O-]` (centres undefined)?
HSP90 inh: inactive; HCV NS3 hel inh: inactive; Hep lipid drop: 68.4; HSF-1 act: inactive; HSF1 inh: inactive; Lipid drop inh: 109.3; AML12 tox img: inactive; AML12 tox conf: inactive

What do the screens show for `CCOc1ccc(S(=O)(=O)N(CC)CC(=O)NCc2ccncc2)cc1C`?
HSP90 inh: inactive; HCV NS3 hel inh: inactive; Hep lipid drop: inactive; HSF-1 act: inactive; HSF1 inh: inactive

Results for COc1cccc(NC(=O)CSc2nc3ccccc3nc2N2CCCC2)c1 ?
HSP90 inh: inactive; HCV NS3 hel inh: inactive; Hep lipid drop: 58.3; HSF-1 act: inactive; HSF1 inh: inactive; Lipid drop inh: 99.2; AML12 tox img: inactive; AML12 tox conf: inactive

What do the screens show for `COc1ccc(NC2CCCN(C(=O)c3cn(C)c4ccccc34)C2)cc1` (centres undefined)?
HSP90 inh: inactive; HCV NS3 hel inh: inactive; Hep lipid drop: inactive; HSF-1 act: inactive; HSF1 inh: inactive

What do the screens show for `COc1ccc(NC(=O)CCC(=O)Nc2cc(OC)c(NC(=O)c3cccs3)cc2OC)cc1`?
HSP90 inh: inactive; HCV NS3 hel inh: inactive; Hep lipid drop: 71; HSF-1 act: inactive; HSF1 inh: inactive; Lipid drop inh: 109; AML12 tox img: inactive; AML12 tox conf: inactive

How did CCCCn1c(SCC(=O)N2CCCC2)nc2cc(S(N)(=O)=O)ccc21 do in these assays?
HSP90 inh: inactive; HCV NS3 hel inh: inactive; Hep lipid drop: inactive; HSF-1 act: inactive; HSF1 inh: inactive

What do the screens show for `Cc1ccc(N2NC(=O)/C(=C/c3ccc(-c4ccc(Cl)c(C(=O)O)c4)o3)C2=O)cc1`?
HSP90 inh: inactive; HCV NS3 hel inh: inactive; Hep lipid drop: inactive; HSF-1 act: inactive; HSF1 inh: inactive

Results for N=C1S/C(=C\c2ccc(-c3ccccc3C(=O)O)o2)C(=O)N1c1ccc2c(c1)OCO2 ?
HSP90 inh: inactive; HCV NS3 hel inh: inactive; Hep lipid drop: inactive; HSF-1 act: inactive; HSF1 inh: inactive

How did Cc1cc(C)cc(N(CC(=O)O)S(=O)(=O)c2c(C)noc2C)c1 do in these assays?
HSP90 inh: inactive; HCV NS3 hel inh: inactive; Hep lipid drop: 58; HSF-1 act: inactive; HSF1 inh: inactive; Lipid drop inh: inactive; AML12 tox img: inactive

Results for O=C(NNC(=S)NC(=O)c1ccco1)c1ccc(F)cc1 ?
HSP90 inh: inactive; HCV NS3 hel inh: inactive; Hep lipid drop: inactive; HSF-1 act: inactive; HSF1 inh: inactive

What do the screens show for `Cc1onc(-c2ccccc2Cl)c1C(=O)NCC1CCCO1` (centres undefined)?
HSP90 inh: inactive; HCV NS3 hel inh: inactive; HSF-1 act: inactive; HSF1 inh: inactive

Results for COc1ccc(NC(=O)CSc2nc3ccccc3nc2N2CCCCC2)cc1 ?
HSP90 inh: inactive; HCV NS3 hel inh: inactive; Hep lipid drop: 73.2; HSF-1 act: inactive; HSF1 inh: inactive; Lipid drop inh: 108.4; AML12 tox img: inactive; AML12 tox conf: inactive

What do the screens show for `CCOc1ccc(NC(=S)N2CCC(NC(=O)c3ccco3)CC2)cc1`?
HSP90 inh: inactive; HCV NS3 hel inh: inactive; Hep lipid drop: inactive; HSF-1 act: inactive; HSF1 inh: inactive

What do the screens show for `COc1ccc(N2CCN(C(=O)c3cc(C)on3)CC2)cc1`?
HSP90 inh: inactive; HCV NS3 hel inh: inactive; Hep lipid drop: 56; HSF-1 act: inactive; HSF1 inh: inactive; Lipid drop inh: inactive; AML12 tox img: inactive

Results for CCOc1cccc(C2/C(=C(/O)c3ccc4c(c3)CC(C)O4)C(=O)C(=O)N2CCN2CCOCC2)c1 (centres undefined) ?
HSP90 inh: inactive; HCV NS3 hel inh: inactive; Hep lipid drop: inactive; HSF-1 act: inactive; HSF1 inh: inactive

What do the screens show for `COc1cccc(NC(=O)CCC(=O)Nc2cc(OC)c(NC(=O)c3cccs3)cc2OC)c1`?
HSP90 inh: inactive; HCV NS3 hel inh: inactive; Hep lipid drop: 79; HSF-1 act: inactive; HSF1 inh: inactive; Lipid drop inh: 110; AML12 tox img: inactive; AML12 tox conf: inactive

What do the screens show for `Cc1cccc(NC(=O)CSc2nc3ccccc3nc2N2CCCC2)c1`?
HSP90 inh: inactive; HCV NS3 hel inh: inactive; Hep lipid drop: 62.8; HSF-1 act: inactive; HSF1 inh: inactive; Lipid drop inh: 102.2; AML12 tox img: inactive; AML12 tox conf: inactive

Bioassay records deposited in PubChem by several laboratories.
